# Measurements of several laboratories.
# Lines come from different studies, so protocols differ.
# CDK4: Cyclin-dependent kinase 4 (CDK4, Homo sapiens, UniProt P11802)
# CDK4 with cyclin D1: Cyclin-dependent kinase 4, with cyclin D1 (CDK4, Homo sapiens, UniProt P11802)
# CDK4 with cyclin D3: Cyclin-dependent kinase 4, with cyclin D3 (CDK4, Homo sapiens, UniProt P11802)
Structure (SMILES),target,observed,method,tested at,remaining binding [%]
CN(C)CC#Cc1ccc(OCCCc2sc(N3CCc4cccc(C(=O)Nc5nc6ccccc6s5)c4C3)nc2C(=O)O)c(F)c1,CDK4,cell-free assay,competition with immobilised ligand,1 µM,100
c1cncc(-c2cccc(Nc3nccc(NC4CCCCC4)n3)c2)c1,CDK4 with cyclin D1,binding,competition with immobilised ligand,10 µM,100
O=C(NCC1CCOCC1)c1n[nH]cc1NC(=O)c1c(F)cccc1F,CDK4 with cyclin D3,binding,competition with immobilised ligand,1 µM,20
C[C@H](c1ccc(F)cc1)N(Cc1cccc(C(=O)O)c1)C(=O)c1cnc2ccccc2c1,CDK4 with cyclin D1,cell-free assay,competition with immobilised ligand,1 µM,100
C[C@@H](c1ccc(-n2cnc3c(N)ncnc32)cc1)N1CCc2nn(C)c(Cc3ccccc3)c2C1=O,CDK4 with cyclin D1,binding,competition with immobilised ligand,0.1 µM,73
CC(C)CC(=O)N1CCc2nc(-c3ccc(Br)cc3)nc(N(C)Cc3ccccc3)c2C1,CDK4 with cyclin D3,cell-free assay,competition with immobilised ligand,0.1 µM,100
c1cnn2ncc(-c3ccnc(N4CCC45COC5)n3)c2c1,CDK4,binding,,1 µM,78
COc1ncc2cc3ccccc3nc2c1C#N,CDK4 with cyclin D1,cell-free assay,competition with immobilised ligand,5 µM,82
COc1cnc(Nc2cccc(S(N)(=O)=O)c2)nc1N1CCN(c2ccccc2)C(=O)C1,CDK4 with cyclin D1,binding,competition with immobilised ligand,1 µM,100
CN(c1nccc(-c2cnn3ncccc23)n1)C1CC1,CDK4,binding,,1 µM,100
O=C(c1ccc(Nc2nccc(-c3cc4ccccc4s3)n2)cc1)N1CCC(N2CCCC2)CC1,CDK4 with cyclin D3,binding,competition with immobilised ligand,1 µM,18
CCN1CCN(Cc2ccc(C(=O)Nc3ccc(C)c(Oc4ccc5c(c4)CC(=O)N5)c3)cc2C(F)(F)F)CC1,CDK4 with cyclin D3,binding,competition with immobilised ligand,1 µM,100
CCCCN(CCCC)C(=O)CN1C[C@@H](c2cc(OC)c3c(c2)OCO3)[C@H](C(=O)O)[C@H]1CC(C)(C)CCC,CDK4,cell-free assay,competition with immobilised ligand,1 µM,100
O=C(c1ccc(Nc2ncc(Cl)c(-c3cc4ccccc4s3)n2)cc1)N1CCC(N2CCCC2)CC1,CDK4 with cyclin D3,binding,competition with immobilised ligand,1 µM,0.8
Nc1ncc2c(n1)-c1c([nH]c3ccc(C#CC4CC4)cc13)CCCC2,CDK4 with cyclin D1,binding,competition with immobilised ligand,1 µM,93
C[C@@H]1CN(c2cc(-c3nn(C)c4ccc(OC5(C)CC5)cc34)ncn2)C[C@H](C)O1,CDK4 with cyclin D3,cell-free assay,competition with immobilised ligand,1 µM,71
CNC(=O)[C@@H]1CC[C@@H](n2c(-c3ccc4cnccc4c3)nc3ccc(C(=O)NCc4cccc(C(N)=O)c4)cc32)C1,CDK4 with cyclin D3,binding,competition with immobilised ligand,1 µM,100
O=C(Nc1c[nH]nc1C(=O)NC1CCNCC1)c1cc(F)cc(F)c1,CDK4 with cyclin D1,binding,competition with immobilised ligand,1 µM,66
CNCc1ccccc1-c1csc([C@H](C)Nc2nc(C)nc3cc(OC)c(OC)cc23)c1,CDK4 with cyclin D3,cell-free assay,competition with immobilised ligand,1 µM,96
CN(C)c1nccc(-c2cnn3ncccc23)n1,CDK4 with cyclin D3,binding,,1 µM,100
COc1cnc(Nc2cccc(S(N)(=O)=O)c2)nc1N1CCN(c2ccccc2)CC1,CDK4,binding,competition with immobilised ligand,1 µM,76
N[C@@H]1CCN(c2nccc(-c3cnn4ncccc34)n2)C1,CDK4 with cyclin D1,binding,,1 µM,100
O=C(c1ccc(Nc2ncc(Cl)c(-c3ccc(Cl)s3)n2)cc1)N1CCC(N2CCCC2)CC1,CDK4 with cyclin D1,binding,competition with immobilised ligand,1 µM,0.1
FC(F)(F)c1ccc2c(c1)nc(-c1cccnc1)n2C1CC1,CDK4 with cyclin D1,cell-free assay,competition with immobilised ligand,1 µM,100
C=CC(=O)N1CCC(C(=O)NCC(=O)N2CCN(c3nc(-c4cnc(N)nc4C(F)F)nc(N4CCOCC4)n3)CC2)CC1,CDK4 with cyclin D3,binding,competition with immobilised ligand,1 µM,100
C[C@@H]1CCN(c2nccc(-c3cnn4ncccc34)n2)C1,CDK4 with cyclin D1,binding,,1 µM,88
O=C(NCCCN1CCOCC1)c1ccc(Nc2ncc(Cl)c(-c3ccc(Cl)s3)n2)cc1,CDK4,binding,competition with immobilised ligand,1 µM,50
CN(C)c1ncc(F)c(-c2cnn3ncccc23)n1,CDK4,binding,,1 µM,100
FC(F)(F)Oc1cccc(-c2cnc3ccc(-c4ccncc4)nn23)c1,CDK4 with cyclin D3,cell-free assay,competition with immobilised ligand,5 µM,57
O=C(NCCCN1CCOCC1)c1ccc(Nc2nccc(-c3cc4ccccc4s3)n2)cc1,CDK4,binding,competition with immobilised ligand,1 µM,55
O=S(=O)(NC1CCC(c2cc(F)ccc2F)(S(=O)(=O)c2ccc(Cl)cc2)CC1)C(F)(F)F (stereo not drawn),CDK4 with cyclin D3,cell-free assay,competition with immobilised ligand,1 µM,91
Cc1cnc(Nc2ccc(C(=O)N3CCC(N4CCCC4)CC3)cc2)nc1-c1cc2ccccc2s1,CDK4,binding,competition with immobilised ligand,1 µM,40
CC1CCCN1c1nccc(-c2cnn3ncccc23)n1 (stereo not drawn),CDK4 with cyclin D3,binding,,1 µM,100
